According to ChEMBL document CHEMBL4414663, “Pyrazole-4-Carboxamide (YW2065): A Therapeutic Candidate for Colorectal Cancer via Dual Activities of Wnt/β-Catenin Signaling Inhibition and AMP-Activated Protein Kinase (AMPK) Activation” (J Med Chem, 2019):
The source made the active and inactive calls. The calls are words filed in the database; no cut-off is given here.

Key:
[1] = Toxicity in C57BL/6 mouse assessed as effect on AST level at 100 mg/kg/day, ip for 21 days; format: organism-based; settings: in vivo, 504 h
[2] = target: Mitogen-activated protein kinase kinase kinase kinase 4 (Homo sapiens) (UniProt O95819); test: Inhibition of MAP4K4 (unknown origin) at 1000 nM relative to control
How it was run: (§1)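 Single-concentration screen at 1000 nM against a 273-kinase panel, reported as percent inhibition.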

[3] = target: Maternal embryonic leucine zipper kinase (Homo sapiens) (UniProt Q14680); test: Inhibition of MELK (unknown origin) at 1000 nM relative to control; how it was run: as §1
SW-620 [4] = test: Antitumor activity against human SW620 cells xenografted in nude mouse assessed as reduction in tumor weight at 10 mg/kg, ip QD for 32 consecutive days; format: functional, organism-based
How it was run: (§2)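 Six-week-old nude mice injected subcutaneously with 2×10^6 SW620 cells. Randomised at mean tumor volume 100–200 mm³ (n=6/group). Given 10 or 50 mg/kg ip daily for 32 consecutive days; vehicle 10% DMSO, 10% Kolliphor, 80% saline. Tumor volume measured every other day. Tumors weighed after euthanasia at day 32. t test against vehicle.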

Mus musculus = test: Activation of AMPK in nude mouse xenografted with human SW620 cells assessed as increase in AMPK phosphorylation at 50 mg/kg, ip QD for 32 consecutive days by Western blot analysis; format: functional, organism-based
How it was run: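 Nude mice carried subcutaneous SW620 xenografts (2×10^6 cells, right flank). Dosing began once mean tumor volume reached 100–200 mm³: 50 mg/kg ip once daily for 32 days, vehicle 10% DMSO/10% Kolliphor/80% saline. Tumors taken at day 32 and lysed in RIPA with protease inhibitors. Western blot with 20 µL of 2 mg/mL lysate on 7.5% SDS-PAGE, probed for pAMPK/AMPK or pACC/ACC, ECL detection.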

[5] = Inhibition of Wnt/beta-Catenin signaling in human SW480 cells incubated for 24 hrs by TCF/LEF dual-luciferase reporter assay; format: cell-based; settings: SW480, 24 h
How it was run: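 SW480 or SW620 cells seeded at 200,000/well and transiently transfected 24 h later with TOPflash firefly luciferase plus pRLTK-Renilla using lipofectamine 2000. After 16 h the medium was replaced with compound at a range of concentrations, three replicates each. Dual firefly/Renilla luciferase read 24 h later.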

SW-620 [6] = test: Induction of apoptosis in human SW620 cells assessed as necrotic cells level at 10 uM incubated for 48 hrs by AAD-7 and FITC-annexin-V staining based flow cytometry (reference value: 0.027%); format: functional
Homo sapiens [7] = species on record: Homo sapiens; test: Inhibition of Wnt/beta-Catenin signaling in human SW620 cells assessed as reduction in S100A4 mRNA expression at 10 uM incubated for 24 hrs by real-time PCR analysis; format: cell-based
How it was run: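 SW620 cells (RPMI 1640, 10% FBS) in 6-well plates, incubated 24 h, then treated with compound at several concentrations, three replicates each, for 24 h. Total RNA isolated with Trizol/phenol-chloroform; 2 µg reverse transcribed; Wnt target gene mRNA quantified by PCR.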

HEK293 = test: Induction of Axin-1 protein expression in recombinant human Wnt-3a-induced Wnt-HEK293 cells at 1 uM by fluorescence microscopy; format: functional, cell-based
How it was run: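 HEK293 cells treated at 1 µM, stained with anti-Axin-1 antibody and DAPI, imaged by fluorescence microscopy.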

[8] = target: Serine/threonine-protein kinase Nek6 (Homo sapiens) (UniProt Q9HC98); test: Inhibition of NEK6 (unknown origin) at 1000 nM relative to control; how it was run: as §1
SW-620 [9] = test: Induction of apoptosis in human SW620 cells assessed as early apoptotic cells level at 1 uM incubated for 48 hrs by AAD-7 and FITC-annexin-V staining based flow cytometry (reference value: 18.6%); format: functional
Homo sapiens [10] = species on record: Homo sapiens; test: Inhibition of Wnt/beta-Catenin signaling in human SW620 cells assessed as reduction in beta-catenin protein level at 1 to 30 uM by Western blot analysis; format: cell-based
How it was run: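 SW620 cells treated with a dose range of compound and lysed in RIPA buffer with protease inhibitor. Protein at 2 mg/mL, denatured at 98 °C for 5 min, run on 7.5% SDS-PAGE and transferred to nitrocellulose. Blocked in 5% BSA; rabbit anti-β-catenin (1:2,000) overnight at 4 °C with β-actin as loading control. HRP secondary (1:8000), 2 h; ECL detection.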

SW-620 [11] = test: Growth inhibition of human SW620 cells transfected with lentivrus-encoding shRNA against Axin-1 incubated for 72 hrs by Cell-titer-fluor reagent based assay; format: functional; settings: SW-620, 72 h
How it was run: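 SW620 cells, parental, overexpressing β-catenin S33Y, or with Axin-1 knocked down by lentiviral shRNA. Treated with compound or vehicle for 72 h.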

SW-620 [12] = test: Induction of apoptosis in human SW620 cells assessed as early apoptotic cells level at 10 uM incubated for 48 hrs by AAD-7 and FITC-annexin-V staining based flow cytometry (reference value: 18.6%); format: functional
SW-620 [13] = test: Antitumor activity against human SW620 cells xenografted in nude mouse assessed as reduction in tumor volume at 50 mg/kg, ip QD for 32 consecutive days relative to control; format: functional; set-up: scale not given: the % may be the effect or the level left; how it was run: as §2
SW-620 [14] = test: Induction of apoptosis in human SW620 cells assessed as necrotic cells level at 3 uM incubated for 48 hrs by AAD-7 and FITC-annexin-V staining based flow cytometry (reference value: 0.027%); format: functional
[15] = target: Ribosomal protein S6 kinase alpha-3 (Homo sapiens) (UniProt P51812); test: Inhibition of RPS6KA3 (unknown origin) at 1000 nM relative to control; how it was run: as §1
[16] = Inhibition of Wnt/beta-Catenin signaling (unknown origin) expressed in recombinant human Wnt-3a-induced Wnt-HEK293 cells incubated for 24 hrs by luciferase reporter gene assay; format: cell-based
How it was run: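 Stably transfected Wnt-HEK293 cells, 2000/well in DMEM + 10% FBS, incubated overnight at 37 °C. Compounds pin-transferred, then recombinant human Wnt-3a added (200 ng/mL stock); unstimulated control wells received medium. After 24 h at 37 °C, ONE-Glo luminescence read after 30 min at room temperature; CellTiter-Fluor viability read in parallel. IC50 reported as mean ± SD of three independent experiments.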

[17] = Toxicity in C57BL/6 mouse assessed as effect on body weight at 100 mg/kg/day, ip for 21 days; format: organism-based; settings: in vivo, 504 h
SW-620 [18] = test: Antitumor activity against human SW620 cells xenografted in nude mouse assessed as reduction in tumor volume at 10 mg/kg, ip QD for 32 consecutive days; format: functional, organism-based; how it was run: as §2
SW480 = test: Inhibition of colony formation in human SW480 cells incubated for 14 days by crystal violet staining based assay; format: functional, cell-based
How it was run: (§3)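 SW480, SW620 or HT29 cells seeded at 300/well in 3 mL medium in 6-well plates with a concentration series of compound. After 14 days, fixed in 4% formaldehyde and stained with 0.5% crystal violet in 25% aqueous MeOH; colonies photographed.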

SW-620 [19] = test: Induction of apoptosis in human SW620 cells assessed as early apoptotic cells level at 3 uM incubated for 48 hrs by AAD-7 and FITC-annexin-V staining based flow cytometry (reference value: 18.6%); format: functional
HT-29 = test: Inhibition of colony formation in human HT-29 cells incubated for 14 days by crystal violet staining based assay; format: functional, cell-based; how it was run: as §3

Mitogen-activated protein kinase kinase kinase kinase 4 (Homo sapiens), sequence (O95819 2-1239 limits assumed): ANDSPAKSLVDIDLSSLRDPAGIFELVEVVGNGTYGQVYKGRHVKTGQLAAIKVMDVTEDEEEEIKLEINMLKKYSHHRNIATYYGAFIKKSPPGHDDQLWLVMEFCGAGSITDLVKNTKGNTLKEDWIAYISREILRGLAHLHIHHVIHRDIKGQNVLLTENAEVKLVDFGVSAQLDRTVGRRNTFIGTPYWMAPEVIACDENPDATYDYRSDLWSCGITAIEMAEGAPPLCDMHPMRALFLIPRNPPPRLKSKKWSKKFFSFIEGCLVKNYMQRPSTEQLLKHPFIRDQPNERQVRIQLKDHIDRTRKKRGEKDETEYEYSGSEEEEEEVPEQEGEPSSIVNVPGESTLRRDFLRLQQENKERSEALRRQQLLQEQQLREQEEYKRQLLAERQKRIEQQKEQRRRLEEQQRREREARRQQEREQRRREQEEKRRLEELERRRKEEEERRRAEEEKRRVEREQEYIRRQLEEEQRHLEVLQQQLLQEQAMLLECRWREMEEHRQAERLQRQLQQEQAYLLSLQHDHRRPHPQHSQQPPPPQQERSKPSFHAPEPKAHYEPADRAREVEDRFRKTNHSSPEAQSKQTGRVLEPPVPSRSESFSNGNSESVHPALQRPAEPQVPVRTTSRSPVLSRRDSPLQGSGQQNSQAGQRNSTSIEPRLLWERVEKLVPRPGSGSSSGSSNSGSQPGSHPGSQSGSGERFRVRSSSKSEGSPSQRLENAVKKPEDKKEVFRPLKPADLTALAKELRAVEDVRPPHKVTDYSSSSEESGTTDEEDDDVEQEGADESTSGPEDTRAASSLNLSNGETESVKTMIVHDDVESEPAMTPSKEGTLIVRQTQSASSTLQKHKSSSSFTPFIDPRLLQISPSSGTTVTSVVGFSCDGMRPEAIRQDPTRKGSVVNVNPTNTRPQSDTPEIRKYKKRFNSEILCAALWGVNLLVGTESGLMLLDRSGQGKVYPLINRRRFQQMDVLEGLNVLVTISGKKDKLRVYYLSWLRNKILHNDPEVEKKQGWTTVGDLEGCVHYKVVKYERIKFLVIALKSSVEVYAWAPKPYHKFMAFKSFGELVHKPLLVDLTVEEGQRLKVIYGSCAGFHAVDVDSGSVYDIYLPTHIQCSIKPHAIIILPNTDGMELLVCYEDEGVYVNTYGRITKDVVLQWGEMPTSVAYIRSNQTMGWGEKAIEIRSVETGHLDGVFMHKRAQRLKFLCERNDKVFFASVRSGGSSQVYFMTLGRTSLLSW
Serine/threonine-protein kinase Nek6 (Homo sapiens), sequence (Q9HC98 whole entry): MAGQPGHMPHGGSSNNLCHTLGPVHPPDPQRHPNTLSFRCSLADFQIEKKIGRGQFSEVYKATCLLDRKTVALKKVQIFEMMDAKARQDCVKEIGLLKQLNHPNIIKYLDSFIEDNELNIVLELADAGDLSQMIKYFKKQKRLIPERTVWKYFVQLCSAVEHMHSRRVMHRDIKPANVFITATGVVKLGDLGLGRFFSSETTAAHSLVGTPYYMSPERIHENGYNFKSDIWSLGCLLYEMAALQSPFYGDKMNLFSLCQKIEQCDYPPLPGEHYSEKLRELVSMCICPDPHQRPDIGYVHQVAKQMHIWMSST
Ribosomal protein S6 kinase alpha-3 (Homo sapiens), sequence (P51812 whole entry): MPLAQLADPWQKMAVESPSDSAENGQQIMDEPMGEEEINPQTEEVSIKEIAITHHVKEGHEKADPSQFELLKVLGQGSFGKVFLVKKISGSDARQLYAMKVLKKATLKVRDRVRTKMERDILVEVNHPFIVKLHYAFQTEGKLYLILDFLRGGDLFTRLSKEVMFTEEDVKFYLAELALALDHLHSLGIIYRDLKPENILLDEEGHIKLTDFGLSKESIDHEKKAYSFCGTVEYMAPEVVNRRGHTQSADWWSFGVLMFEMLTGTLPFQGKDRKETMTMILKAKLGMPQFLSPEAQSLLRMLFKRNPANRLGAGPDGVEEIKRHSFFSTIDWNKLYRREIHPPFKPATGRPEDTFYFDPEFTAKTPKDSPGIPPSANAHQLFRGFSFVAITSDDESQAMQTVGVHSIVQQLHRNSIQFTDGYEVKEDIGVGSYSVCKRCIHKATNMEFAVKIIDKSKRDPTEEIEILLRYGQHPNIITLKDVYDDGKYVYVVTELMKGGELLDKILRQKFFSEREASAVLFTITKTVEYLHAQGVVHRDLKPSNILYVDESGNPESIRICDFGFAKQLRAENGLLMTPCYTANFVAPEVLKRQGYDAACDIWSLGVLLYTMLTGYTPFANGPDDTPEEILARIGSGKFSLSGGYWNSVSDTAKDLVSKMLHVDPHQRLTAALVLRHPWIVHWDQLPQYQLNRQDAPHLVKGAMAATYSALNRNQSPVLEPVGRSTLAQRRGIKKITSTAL
Maternal embryonic leucine zipper kinase (Homo sapiens), sequence (Q14680 whole entry, looked up): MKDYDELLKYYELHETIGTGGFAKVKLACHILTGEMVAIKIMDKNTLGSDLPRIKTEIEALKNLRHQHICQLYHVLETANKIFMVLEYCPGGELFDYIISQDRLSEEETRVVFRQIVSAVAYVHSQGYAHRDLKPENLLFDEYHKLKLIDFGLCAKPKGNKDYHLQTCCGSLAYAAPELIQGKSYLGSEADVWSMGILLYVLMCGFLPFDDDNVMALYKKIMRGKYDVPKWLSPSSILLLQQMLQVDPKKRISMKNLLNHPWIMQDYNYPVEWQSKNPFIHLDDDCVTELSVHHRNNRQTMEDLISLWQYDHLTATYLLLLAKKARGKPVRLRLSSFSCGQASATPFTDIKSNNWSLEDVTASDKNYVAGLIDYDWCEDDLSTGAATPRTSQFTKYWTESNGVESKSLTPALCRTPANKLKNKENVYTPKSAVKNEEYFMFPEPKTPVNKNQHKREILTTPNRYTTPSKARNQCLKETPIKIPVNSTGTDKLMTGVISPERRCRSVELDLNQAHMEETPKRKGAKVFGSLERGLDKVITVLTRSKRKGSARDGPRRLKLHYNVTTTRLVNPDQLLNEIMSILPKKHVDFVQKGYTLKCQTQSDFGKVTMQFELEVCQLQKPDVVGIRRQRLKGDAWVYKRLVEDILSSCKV

For Cc1c(C(=O)Nc2ccc3ccccc3n2)cnn1-c1ccccc1Br, the Activity [1] was “Non-Toxic”, the inhibition [2] was “Active” and the inhibition [3] was “Active”. For the same compound, the Activity (SW-620 [4]) was “Active”, the Activity (Mus musculus) was “Active” and the IC50 [5] was 1.15 nM. The Activity (SW-620 [6]) was 0.00722%, the inhibition (Homo sapiens [7]) was “Active” and the Activity (HEK293) was “Active”. For the same compound, the inhibition [8] was “Active”, the Activity (SW-620 [9]) was 23.4% and the inhibition (Homo sapiens [10]) was “Active”. It also gave an IC50 (SW-620 [11]) of 85.4 nM, an Activity (SW-620 [12]) of 57.9% and an Activity (SW-620 [13]) of 49%. The Activity (SW-620 [14]) was 0.048%, the inhibition [15] was 39% and the IC50 [16] was 2.3 nM. For the same compound, the Activity [17] was “Non-Toxic”, the Activity (SW-620 [18]) was “Active” and the inhibition (SW480) was “Dose-dependent effect”. For the same compound, the Activity (SW-620 [19]) was 35.7% and the inhibition (HT-29) was “Dose-dependent effect”.
